Assay results published in ChEMBL document CHEMBL3739290, “Thioxo-dihydroquinazolin-one Compounds as Novel Inhibitors of Myeloperoxidase” (ACS Med Chem Lett, 2015).
The source made the active and inactive calls. The rule behind the calls is not given here.

Experiments:
Myeloperoxidase = target: T1, Myeloperoxidase (Homo sapiens, UniProt P05164); assay: Inhibition of human recombinant myeloperoxidase by amplex red assay
T1 sequence (P05164 whole entry): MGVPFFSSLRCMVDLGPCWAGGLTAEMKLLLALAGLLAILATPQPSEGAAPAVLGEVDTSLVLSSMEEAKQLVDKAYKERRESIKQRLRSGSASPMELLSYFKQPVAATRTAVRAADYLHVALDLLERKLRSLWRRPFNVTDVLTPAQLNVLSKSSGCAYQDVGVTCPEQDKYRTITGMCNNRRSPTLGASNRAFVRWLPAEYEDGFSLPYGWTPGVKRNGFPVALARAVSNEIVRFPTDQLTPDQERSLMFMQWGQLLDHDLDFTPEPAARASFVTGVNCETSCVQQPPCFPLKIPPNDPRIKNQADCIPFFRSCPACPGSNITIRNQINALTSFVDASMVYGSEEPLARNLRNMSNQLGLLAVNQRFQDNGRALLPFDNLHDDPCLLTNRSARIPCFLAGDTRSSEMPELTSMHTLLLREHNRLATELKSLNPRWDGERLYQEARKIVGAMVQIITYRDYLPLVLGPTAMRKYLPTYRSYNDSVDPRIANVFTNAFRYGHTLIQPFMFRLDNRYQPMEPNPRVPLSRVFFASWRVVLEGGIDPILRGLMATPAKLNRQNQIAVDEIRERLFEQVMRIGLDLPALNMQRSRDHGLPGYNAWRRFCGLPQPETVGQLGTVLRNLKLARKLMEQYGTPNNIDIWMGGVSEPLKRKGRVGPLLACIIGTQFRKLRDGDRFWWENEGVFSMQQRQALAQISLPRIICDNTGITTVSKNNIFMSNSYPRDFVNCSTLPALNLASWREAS

[1] = target: T2, Xanthine dehydrogenase/oxidase (Homo sapiens, UniProt P47989); assay: Inhibition of xanthine oxidase (unknown origin) assessed as superoxide generation measured for 20 mins by luminescence analysis using 50 uM xanthine as a substrate
Summary of the method: (§1)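 Xanthine/xanthine oxidase served as the oxidant source to check for assay interference. The buffer and pH matched the MPO Amplex Red assay. Inhibitors were tested over a range up to 100 μM.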

Armoracia rusticana = assay: Inhibition of horseradish peroxidase by amplex red assay
Summary of the method: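 Interference counter-screen: the Amplex Red peroxidase assay was run with HRP (20 nM) in place of human MPO, across a range of compound concentrations. Points are the mean ± SEM of three determinations.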

[2] = target: T2, Xanthine dehydrogenase/oxidase; assay: Inhibition of xanthine oxidase (unknown origin) assessed as superoxide generation upto 100 uM measured for 20 mins by luminescence analysis using 50 uM xanthine as a substrate; details: read-out: Imax; summary of the method: as §1
[3] = Solubility of compound in water by nephelometry; assay type: physicochemical
[4] = target: T3, Myeloperoxidase (Homo sapiens) (UniProt P05164); details: 6 uM
T3 sequence (whole entry): T1 sequence (P05164 whole entry)

[5] = target: T3, Myeloperoxidase (Homo sapiens); details: 100 uM

T2 sequence (P47989 whole entry): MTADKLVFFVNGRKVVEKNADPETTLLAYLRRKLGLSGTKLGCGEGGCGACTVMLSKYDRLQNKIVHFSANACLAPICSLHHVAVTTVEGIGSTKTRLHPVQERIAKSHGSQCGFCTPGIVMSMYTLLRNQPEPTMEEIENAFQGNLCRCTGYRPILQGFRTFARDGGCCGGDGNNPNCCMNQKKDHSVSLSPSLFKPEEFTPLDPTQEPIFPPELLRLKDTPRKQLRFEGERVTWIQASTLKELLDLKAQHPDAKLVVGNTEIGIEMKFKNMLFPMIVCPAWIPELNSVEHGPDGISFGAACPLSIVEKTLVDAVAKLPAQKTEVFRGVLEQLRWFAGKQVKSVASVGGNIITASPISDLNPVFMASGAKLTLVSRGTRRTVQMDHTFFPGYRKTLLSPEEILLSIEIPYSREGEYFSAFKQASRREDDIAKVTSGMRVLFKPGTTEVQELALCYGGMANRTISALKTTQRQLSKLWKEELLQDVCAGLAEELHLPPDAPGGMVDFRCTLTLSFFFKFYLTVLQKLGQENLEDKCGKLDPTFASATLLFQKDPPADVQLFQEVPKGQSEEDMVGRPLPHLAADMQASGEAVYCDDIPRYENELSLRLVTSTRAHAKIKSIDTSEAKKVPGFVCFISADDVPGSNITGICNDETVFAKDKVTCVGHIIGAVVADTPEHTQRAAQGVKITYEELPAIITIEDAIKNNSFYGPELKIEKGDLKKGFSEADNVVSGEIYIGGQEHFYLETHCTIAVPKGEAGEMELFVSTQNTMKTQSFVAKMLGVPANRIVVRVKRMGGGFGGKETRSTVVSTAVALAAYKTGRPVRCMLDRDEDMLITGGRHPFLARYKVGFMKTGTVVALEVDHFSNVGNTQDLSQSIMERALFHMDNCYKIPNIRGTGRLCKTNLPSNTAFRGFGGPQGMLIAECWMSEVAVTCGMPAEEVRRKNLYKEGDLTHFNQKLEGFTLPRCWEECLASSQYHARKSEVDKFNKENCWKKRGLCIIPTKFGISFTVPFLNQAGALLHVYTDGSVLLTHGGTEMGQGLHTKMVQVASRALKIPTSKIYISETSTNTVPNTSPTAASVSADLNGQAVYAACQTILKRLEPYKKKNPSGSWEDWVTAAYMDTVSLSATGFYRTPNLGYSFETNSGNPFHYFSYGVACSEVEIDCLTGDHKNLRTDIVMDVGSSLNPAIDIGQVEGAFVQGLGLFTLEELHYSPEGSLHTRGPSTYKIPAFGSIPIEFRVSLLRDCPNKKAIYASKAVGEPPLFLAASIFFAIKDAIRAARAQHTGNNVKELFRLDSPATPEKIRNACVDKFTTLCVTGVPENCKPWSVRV

| SMILES | IC50 (Myeloperoxidase; read-out: IC50) | IC50 [1] | other results |
| --- | --- | --- | --- |
| CN(C)CCn1c(=S)[nH]c2ccccc2c1=O | 1700 nM | Not Active | – |
| CN(C)CCCCCn1c(=O)[nH]c2ccccc2c1=O | 10000 nM | Not Active | – |
| CCn1c(=S)[nH]c2ccc(F)cc2c1=O | 15000 nM | Not Active | – |
| CN(C)CCCn1c(=S)[nH]c2ccc(Cl)cc2c1=O.Cl | 800 nM | – | inhibition (Armoracia rusticana): inactive; IC50 ([1]; read-out: IC50): 15 µM; Emax [2]: 71%; solubility kinetic [3]: 90 µg/mL |
| CC(C)n1c(=S)[nH]c2cc3c(cc2c1=O)OCCO3 | > 20000 nM | – | IC50 ([1]; read-out: IC50): 4.5 µM; Emax [2]: 60% |
| CN(C)CCCCn1c(=O)[nH]c2ccccc2c1=O | 10000 nM | Not Active | – |
| CN(C)CCCn1c(=S)[nH]c2ccccc2c1=O | 1300 nM | – | IC50 ([1]; read-out: IC50): 20 µM; Emax [2]: 20% |
| O=C(Nn1c(=S)[nH]c2cc3c(cc2c1=O)OCCO3)c1ccc(C(F)(F)F)cc1 | 300 nM | Not Active | – |
| NNC(=O)c1ccc(N)cc1 | – | – | inhibition [4]: Active |
| O=C(NO)c1ccccc1O | – | – | inhibition [5]: Active |
| CN(C)CCCn1c(=O)[nH]c2ccccc2c1=O | – | Not Active | IC50 (Myeloperoxidase): Not Active |
| CCN(CC)CCn1c(=S)[nH]c2ccccc2c1=O | 1600 nM | Not Active | – |
| CN(C)CCCn1c(=S)[nH]c2c(Cl)cc(Cl)cc2c1=O | > 20000 nM | Not Active | – |
| CN(C)CCCn1c(=S)[nH]c2cc(F)c(F)cc2c1=O.Cl | 1200 nM | Not Active | – |
| CN(C)CCCCCCn1c(=S)[nH]c2ccc(F)cc2c1=O | > 20000 nM | – | IC50 ([1]; read-out: IC50): 18 µM; Emax [2]: 35% |
| O=c1c2ccccc2[nH]c(=S)n1CCCCCO | > 40000 nM | Not Active | – |
| CN(C)CCCn1c(=S)[nH]c2ccc(F)cc2c1=O.Cl | 600 nM | Not Active | – |
| CN1CCN(CCCn2c(=S)[nH]c3ccccc3c2=O)CC1 | 1400 nM | Not Active | – |
| O=C(Nn1c(=S)[nH]c2ccc(F)cc2c1=O)c1cccc(F)c1 | – | – | inhibition (Armoracia rusticana): inactive |
| CN(C)CCCn1c(=S)[nH]c2cc(Cl)ccc2c1=O | 8000 nM | – | IC50 ([1]; read-out: IC50): 4 µM; Emax [2]: 50% |
| O=c1c2ccccc2[nH]c(=S)n1CCN1CCCCC1 | 400 nM | Not Active | – |
